According to PubChem BioAssay:
Active and inactive are the calls of the source.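 Rule for the calls, unless noted: active = NADPH fluorescence slope more negative than the mean of all samples by about 3 SD, 99.7% confidence; inactive = the rest.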

Columns and labels:
[1] = inhibitors of TNFa-induced NFkB p65 translocation, primary screen, imaging, HUVEC, MLSMR starter and 10KST1 sets (AID 438;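 active = inhibition above 20% together with a positive visual image hit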;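 note: compound added about 3h40 before a 20 min TNFalpha stimulation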;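 for inhibition: signal is the nuclear over cytoplasmic p65 intensity ratio per well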); details: HUVEC TNFa-induced p65 nuclear translocation; cell count: measured here: nuclei count (cytotoxicity indicator), at 2.08 µM; inhibition: at 2 µM, stronger effect = higher value, 0% TNFa-plus-vehicle, 100% no-TNFa wells
[2] = inhibitors of mutant huntingtin aggregation, primary screen, imaging, exon1htt(103Q)mCFP cells, high-content imaging (AID 483;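 active = visual image review flags a hit and inhibition of aggregation exceeds 20%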;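 note: compound exposure lasted 3 days before fixation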;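 for nuclei count: percent of the per-plate median nuclei count of sample wells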); details: exon1htt(103Q)mCFP cell line, aggregate imaging, at 2 µM; inhibition of aggregation: stronger effect = higher value; nuclei count: measured here: cell count, toxicity
[3] = inhibitors of E-selectin induction by TNFa, primary screen, imaging, HUVEC, immunofluorescence, MLSMR starter and 10KST1 sets (AID 487;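 active = visually confirmed hit in the image check and inhibition above 20%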;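 for inhibition: signal is fraction of cell area covered by stained E-selectin grains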;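 for nuclei count: 100% = median nuclei count of all wells on the same plate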); details: HUVEC TNFalpha-induced E-selectin immunofluorescence imaging, at 2 µM; inhibition: stronger effect = higher value; nuclei count: measured here: cell number, toxicity
[4] = target: Voltage-gated potassium channel subunit beta-2 (Rattus norvegicus) (UniProt P62483); assay: KvBeta enzyme negative modulators, primary screen, biochemical, NADPH fluorescence (AID 622;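 active = fluorescence slope higher than the sample average by over 3 SD, cut at about -0.22 in these data, passing the limit was not always enough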;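 note: slope of raw intensity against log time taken from 70 to 1610 s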); details: recombinant KvBeta, 4-cyanobenzaldehyde reduction, at 10 µM, stronger effect = higher value
[5] = target: Voltage-gated potassium channel subunit beta-2 (Rattus norvegicus) (UniProt P62483); assay: KvBeta positive modulators, primary screen, biochemical, NADPH fluorescence (AID 623); details: Recombinant KvBeta, NADPH fluorescence decrease slope, 10 min; at 10 µM; stronger effect = lower value;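 note: fluorescence intensity change per second fitted from 20 to 320 s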
[6] = target: Muscarinic acetylcholine receptor M4 (Homo sapiens) (UniProt P08173); assay: compounds altering M4/GIRK thallium flux, either direction, primary screen, M4 allosteric agonist project, cell-based, HEK293 M4/GIRK, BTC-AM (AID 625;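 active = fluorescence slope after compound addition differing from the mean of all tested samples at 99.7% confidence, mostly higher but some lower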;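 note: thallium influx through GIRK channels coupled to M4 in HEK293 cells with BTC-AM dye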); details: at 10 µM, actives lie on both sides
Method in brief: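 Assay system: HEK293 cells with M4 receptor and GIRK channels / Controls: carbachol and DMSO controls / Schedule: 1 h dye loading, 2 min kinetic read / Technique: kinetic fluorescence with BTC-AM dye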

[7] = inhibitors of Sendai virus-induced IRF3 signaling, primary screen, TLR/RLR signaling modifier project, cell-based, Sendai virus stimulus, luciferase, 10K MLSCN set (AID 602276;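 active = inhibition at or above 50% at 10 µM; inactive = inhibition below 50%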;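 note: firefly luciferase from ISG56 promoter only with Renilla not read in this screen; 0% = Sendai virus plus DMSO and 100% = medium plus DMSO without virus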); details: HEK293 RL24 IRF3 luciferase reporter, at 10 µM, stronger effect = higher value
[8] = inhibitors of poly I:C-induced TLR3 signaling, primary screen, cell-based, poly I:C stimulus, luciferase, 10K MLSCN set (AID 602277;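 active = inhibition of the reporter signal at or above 50%; inactive = inhibition below 50%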); details: HEK293-TLR3 RL24 IRF3 luciferase reporter, at 10 µM, stronger effect = higher value

Muscarinic acetylcholine receptor M4 (Homo sapiens), sequence (P08173 whole entry, looked up): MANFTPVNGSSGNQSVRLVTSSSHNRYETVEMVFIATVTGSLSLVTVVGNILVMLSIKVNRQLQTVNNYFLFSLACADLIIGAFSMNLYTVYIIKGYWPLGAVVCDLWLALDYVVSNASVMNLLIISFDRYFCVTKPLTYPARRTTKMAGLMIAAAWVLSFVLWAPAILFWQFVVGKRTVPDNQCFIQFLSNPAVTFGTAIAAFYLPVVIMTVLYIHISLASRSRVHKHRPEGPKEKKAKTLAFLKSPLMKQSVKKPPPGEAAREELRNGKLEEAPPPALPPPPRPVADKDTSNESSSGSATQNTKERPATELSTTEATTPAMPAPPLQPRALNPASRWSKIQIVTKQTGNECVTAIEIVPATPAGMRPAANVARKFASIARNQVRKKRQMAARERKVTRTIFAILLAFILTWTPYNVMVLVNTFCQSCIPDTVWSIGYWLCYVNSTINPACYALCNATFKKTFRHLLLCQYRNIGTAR
Voltage-gated potassium channel subunit beta-2 (Rattus norvegicus), sequence (P62483 whole entry, looked up): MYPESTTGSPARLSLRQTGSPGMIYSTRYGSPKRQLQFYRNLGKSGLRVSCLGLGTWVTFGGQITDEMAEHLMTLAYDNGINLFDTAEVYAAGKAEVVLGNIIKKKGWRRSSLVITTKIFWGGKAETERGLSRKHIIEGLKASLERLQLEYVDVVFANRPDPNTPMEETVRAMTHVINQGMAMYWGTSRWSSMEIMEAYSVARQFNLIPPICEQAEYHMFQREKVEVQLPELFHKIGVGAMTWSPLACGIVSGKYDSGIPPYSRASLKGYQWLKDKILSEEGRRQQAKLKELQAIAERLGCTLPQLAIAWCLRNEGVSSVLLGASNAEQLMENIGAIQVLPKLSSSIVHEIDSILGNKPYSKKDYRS

SMILES	cell count [1]	inhibition [1]	inhibition of aggregation [2]	nuclei count [2] [%]	inhibition [3]	nuclei count [3] [%]	fluorescence slope [4]	NADPH fluorescence slope [5]	fluorescence slope [6]	inhibition [7]	inhibition [8]
CCSc1nc(C)nc2c1oc1ccccc12	407	1.9% (inactive)	2.4% (inactive)	96.3	-45.2% (inactive)	106	-0.423 (inactive)	-7.5e-05 (inactive)	0.00861 (inactive)	-4.86% (inactive)	-3.79% (inactive)
O=c1cc(COn2nnc3ccc(C(F)(F)F)cc32)nc2sccn12	379	-22% (inactive)	-2.2% (inactive)	109	-51.6% (inactive)	141	-0.478 (inactive)	3.2e-05 (inactive)	0.00817 (inactive)	-2.54% (inactive)	14.9% (inactive)
CCN1C(=O)N(CC)C2C1N(C(C)=O)C(=O)N2C(C)=O (stereo not drawn)	373	3.7% (inactive)	0.2% (inactive)	115	-9.3% (inactive)	117	-0.579 (inactive)	-6.5e-05 (inactive)	0.0074 (inactive)	13.4% (inactive)	16.9% (inactive)
CSc1nnc2n(CCc3ccccc3)c(=O)c3c4c(sc3n12)CCCC4	295	-21.3% (inactive)	-2.1% (inactive)	106	-22% (inactive)	112	-0.476 (inactive)	-2.9e-05 (inactive)	0.00521 (inactive)	7.14% (inactive)	-1.7% (inactive)
Cc1cccc(N2CCN(C(=O)c3cc4c(=O)[nH]c5ccccc5c4n3C)CC2)c1C	228	5.8% (inactive)	5.3% (inactive)	85.4	-26.1% (inactive)	106	-0.529 (inactive)	-2.8e-05 (inactive)	0.00424 (inactive)	9.93% (inactive)	-17.5% (inactive)
Cc1onc(-c2ccccc2)c1C(=O)Nc1ccnn1C1CCCCC1	387	1.4% (inactive)	0.6% (inactive)	94.4	8.4% (inactive)	81.7	-0.367 (inactive)	-8.4e-05 (inactive)	0.00689 (inactive)	9.16% (inactive)	18.3% (inactive)
CC(=O)C1=C(O)C(=O)N(Cc2ccco2)C1c1ccc2c(c1)OCO2 (stereo not drawn)	403	10.9% (inactive)	1.6% (inactive)	104	7.1% (inactive)	116	-0.513 (inactive)	-2.5e-05 (inactive)	0.00429 (inactive)	0.0775% (inactive)	11.9% (inactive)
CC1CCN(CCC(=O)Nc2ccc(Br)cc2)CC1	612	7.4% (inactive)	-13.6% (inactive)	99.8	88.6% (active)	179	-0.42 (inactive)	2.4e-06 (inactive)	0.00434 (inactive)	14% (inactive)	19.3% (inactive)
CCOC(=O)c1cccc(NC(=O)Cn2cnc3c2c(=O)n(C)c(=O)n3C)c1	467	10.1% (inactive)	2.8% (inactive)	123	2.2% (inactive)	114	-0.261 (inactive)	-7e-06 (inactive)	0.00582 (inactive)	-6.03% (inactive)	-6.74% (inactive)
COc1cc(NC(=O)Cc2nn(C)c(=O)c3ccccc23)cc(OC)c1	693	-14.8% (inactive)	-21.4% (inactive)	106	-39% (inactive)	108	-0.585 (inactive)	-4.8e-05 (inactive)	0.00514 (inactive)	-12.7% (inactive)	-56.4% (inactive)
COc1ccc(-c2coc3c(CN4CCCCC4)c(O)c(CN4CCCCC4)c(O)c3c2=O)cc1	367	-17% (inactive)	8.6% (inactive)	85.4	-63.6% (inactive)	103	-0.566 (inactive)	-2.2e-05 (inactive)	0.00504 (inactive)	5.54% (inactive)	32.3% (inactive)
CC(=O)c1ccc(NC(=O)c2noc3c2CCCCC3)cc1	214	2.3% (inactive)	-0.6% (inactive)	108	-10.4% (inactive)	118	-0.512 (inactive)	-6e-05 (inactive)	0.00493 (inactive)	-32.5% (inactive)	-114% (inactive)
O=c1[nH]c2cccnc2n1Cc1ccco1	325	-4.2% (inactive)	-15% (inactive)	114	-5.2% (inactive)	119	-0.323 (inactive)	-4.8e-05 (inactive)	0.0064 (inactive)	7.81% (inactive)	6.25% (inactive)
O=C(CCCn1c(=O)c2sccc2n(Cc2ccc(F)cc2)c1=O)NCc1ccco1	417	-9.3% (inactive)	3% (inactive)	92.5	-40.1% (inactive)	106	-0.583 (inactive)	-2.1e-06 (inactive)	0.00594 (inactive)	7.63% (inactive)	15.5% (inactive)
CC(C)C1N=C2c3ccccc3N=C(SCC(=O)NCCc3ccc(S(N)(=O)=O)cc3)N2C1=O (stereo not drawn)	566	-3.4% (inactive)	7.3% (inactive)	60.1	-121% (inactive)	110	-0.598 (inactive)	-3.3e-05 (inactive)	0.00596 (inactive)	22% (inactive)	22% (inactive)
Cc1cc(C)n2nc3nc(N4CCCCC4)nc(-c4ccco4)c3c2n1	315	-2.2% (inactive)	-24.4% (inactive)	105	-260% (inactive)	86.7	-0.433 (inactive)	1e-05 (inactive)	0.00465 (inactive)	12.6% (inactive)	2.12% (inactive)
CCSc1nnc(NC(=O)c2ccc(C)o2)s1	603	-10.7% (inactive)	21.1% (inactive)	96.3	11.4% (inactive)	96.3	-0.531 (inactive)	-4e-05 (inactive)	0.00557 (inactive)	-41.5% (inactive)	-89% (inactive)
CCSc1nc(-c2ccc(OC)cc2)ccc1C#N	380	1.5% (inactive)	-5.1% (inactive)	72.9	-44.4% (inactive)	101	-0.551 (inactive)	-1.9e-05 (inactive)	0.00795 (inactive)	9.36% (inactive)	7.27% (inactive)
CCc1cc(-c2[nH]ncc2-c2ccc3c(c2)OCO3)c(O)cc1O	511	0.5% (inactive)	26% (inactive)	97.8	-11.5% (inactive)	111	-0.572 (inactive)	3.5e-05 (inactive)	0.00533 (inactive)	14% (inactive)	-66.6% (inactive)
Nc1cc(C(=O)O)ccc1Nc1ccccc1	423	-9.8% (inactive)	20.7% (inactive)	86.5	15.1% (inactive)	101	-0.557 (inactive)	-4.4e-06 (inactive)	0.0056 (inactive)	-4.17% (inactive)	-19% (inactive)
CC(C)(C)NC(=O)Cn1nnc(-c2cccs2)n1	238	6.4% (inactive)	23.3% (inactive)	99	-3.4% (inactive)	85.2	-0.508 (inactive)	-1.3e-05 (inactive)	0.00413 (inactive)	1.59% (inactive)	-13% (inactive)
O=c1c2c(nc3nc(CCc4ccccc4)[nH]n13)CCC2	344	6.7% (inactive)	-5.3% (inactive)	97.5	-59.4% (inactive)	105	-0.527 (inactive)	-1.7e-05 (inactive)	0.00459 (inactive)	16.2% (inactive)	19.5% (inactive)
CC(NC(=O)c1ccc(F)cc1)C(c1cccs1)N1CCN(C)CC1 (stereo not drawn)	466	-7.5% (inactive)	-8.9% (inactive)	93.6	23% (inactive)	92.2	-0.424 (inactive)	-5e-05 (inactive)	0.00581 (inactive)	5.9% (inactive)	15.9% (inactive)
Cc1cc(C)nc(N2CCC(C(=O)NCc3cccc(C(F)(F)F)c3)CC2)n1	441	7.1% (inactive)	-55.6% (inactive)	85.9	45.5% (inactive)	85.1	-0.227 (inactive)	-4.8e-06 (inactive)	0.00567 (inactive)	11.9% (inactive)	14% (inactive)
O=C1CC(c2cccc(Cl)c2)CC(O)=C1C=NCCCO (stereo not drawn)	498	-18.1% (inactive)	0.4% (inactive)	87.3	28.3% (inactive)	98.3	-0.393 (inactive)	4.1e-05 (inactive)	0.00604 (inactive)	16.7% (inactive)	20.9% (inactive)
Cc1nnc2ccc(N3CCC4(CC3)OCCO4)nn12	538	-21% (inactive)	9.6% (inactive)	112	-83% (inactive)	117	-0.322 (inactive)	-3.3e-05 (inactive)	0.00635 (inactive)	12.5% (inactive)	8.72% (inactive)
COc1ccccc1C1/C(=C(\O)c2c(C)nc3c(C)cccn23)C(=O)C(=O)N1CCCN(C)C (stereo not drawn)	530	-2.6% (inactive)	-6.8% (inactive)	110	35.1% (inactive)	121	-0.298 (inactive)	-5.5e-05 (inactive)	0.00521 (inactive)	10.7% (inactive)	20.7% (inactive)
C/C(CC(O)(/C=N/O)c1ccccc1)=N\O (stereo not drawn)	343	2.4% (inactive)	4% (inactive)	97	-60.1% (inactive)	120	-0.569 (inactive)	-5.8e-05 (inactive)	0.00371 (inactive)	14.3% (inactive)	15.7% (inactive)
